Reference: ChEMBL document CHEMBL3856222, “Design, structure activity relationship, cytotoxicity and evaluation of antioxidant activity of curcumin derivatives/analogues” (Eur J Med Chem, 2016)
Where a name gives a salt, the structure may show the parent alone.

How the values were obtained:
[1] = Antioxidant activity assessed as nitric oxide radical scavenging activity at 50 uM incubated in dark for 20 mins relative to control; type: functional
[2] = Cytotoxicity against human QG56 cells assessed as decrease in cell viability after 48 hrs by MTT assay; type: functional, cell-based; conditions: QG-56, 48 h
How it was run: (§1)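 Cells seeded at 2 x 10^3 per well in MEM with 10% FBS and left to attach for 24 h. Exposed 48 h to 5, 10, 20, 50, 100 and 200 µM (printed µM/mL). Controls got medium with 0.2% DMSO. Duplicate treatments. After PBS wash, MTT (stock 1 mg/mL) added for 4 h at 37 °C. Formazan dissolved in DMSO and OD read at 590 nm.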

[3] = Cytotoxicity against human HeLa cells assessed as decrease in cell viability after 48 hrs by MTT assay; type: functional, cell-based; how it was run: as §1
[4] = Antioxidant activity assessed as nitric oxide radical scavenging activity at 2 uM incubated in dark for 20 mins relative to control; type: functional
[5] = Antioxidant activity assessed as DPPH free radical scavenging activity at 10 uM incubated in dark for 20 mins relative to control; type: functional
How it was run: (§2)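 Compounds dissolved in DMSO and diluted in 100 mM Tris–HCl (pH 7.4). DPPH (0.1 mM in methanol) added with vigorous shaking, then held in the dark at room temperature for 20 min. Absorbance read at 517 nm with DMSO baseline correction. Compound-free control prepared the same way. Run in triplicate.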

[6] = Antioxidant activity assessed as DPPH free radical scavenging activity at 20 uM incubated in dark for 20 mins relative to control; type: functional; how it was run: as §2
[7] = Antioxidant activity assessed as DPPH free radical scavenging activity at 50 uM incubated in dark for 20 mins relative to control; type: functional; how it was run: as §2
[8] = Antioxidant activity assessed as nitric oxide radical scavenging activity at 10 uM incubated in dark for 20 mins relative to control; type: functional
[9] = Antioxidant activity assessed as DPPH free radical scavenging activity at 2 uM incubated in dark for 20 mins relative to control; type: functional; how it was run: as §2
[10] = Cytotoxicity against human HCT116 cells assessed as decrease in cell viability after 48 hrs by MTT assay; type: functional, cell-based; conditions: HCT-116, 48 h; how it was run: as §1
[11] = Antioxidant activity assessed as nitric oxide radical scavenging activity at 20 uM incubated in dark for 20 mins relative to control; type: functional

SMILES	Activity [1] [%]	IC50 [2] [µM]	IC50 [3] [µM]	Activity [4] [%]	Activity [5] [%]	Activity [6] [%]	Activity [7] [%]	Activity [8] [%]	Activity [9] [%]	IC50 [10] [µM]	Activity [11] [%]
COc1cc(/C=C/C(=O)C2=C(/C=C/c3ccc(O)c(OC)c3)NC(=S)NC2c2ccccc2)ccc1O (stereo not drawn)	50.4	100	25	16.6	26.5	38	48	22	15.5	100	36.6
COc1cc(/C=C/C(=O)C2=C(/C=C/c3ccc(O)c(OC)c3)NC(=S)NC2c2c(Cl)cccc2Cl)ccc1O (stereo not drawn)	50	100	100	15	29	43.2	50.2	20.2	17.7	50	33.9
COc1cc(/C=C/C(=O)C2=C(/C=C/c3ccc(O)c(OC)c3)NC(=O)NC2c2ccc(O)cc2)ccc1O (stereo not drawn)	86.2	50	25	33.3	75	84.6	90.3	72	25	100	80.1
COc1cc(/C=C/C(=O)C2=C(/C=C/c3ccc(O)c(OC)c3)NC(=O)NC2c2ccccc2Cl)ccc1O (stereo not drawn)	56	100	100	16.6	40	46	55.5	23	20.2	50	38.7
COc1cc(/C=C/C(=O)C2=C(/C=C/c3ccc(O)c(OC)c3)NC(=O)NC2c2c(Cl)cccc2Cl)ccc1O (stereo not drawn)	44.2	100	25	11.2	19.2	31.9	43.2	20	11.2	50	33
COc1cc(/C=C/C(=O)C2=C(/C=C/c3ccc(O)c(OC)c3)NC(=O)NC2c2ccccc2O)ccc1O (stereo not drawn)	88	100	50	29.9	73.6	81	88.9	71	33.6	100	80.9
COc1cc(/C=C/C(=O)CC(=O)/C=C/c2ccc(O)c(OC)c2)ccc1O [CURCUMIN]	59.9	100	50	12.2	33.2	42.2	50.2	22.2	6	50	36.5
COc1cc(/C=C/C(=O)C2=C(/C=C/c3ccc(O)c(OC)c3)NC(=O)NC2c2ccc(N(C)C)cc2)ccc1O (stereo not drawn)	89.2	12.5	25	28.2	37.6	48	56	69.9	17.9	12.5	82.2
COc1cc(/C=C/C(=O)C2=C(/C=C/c3ccc(O)c(OC)c3)NC(=S)NC2c2ccccc2O)ccc1O (stereo not drawn)	88.5	50	25	34	60.2	72.3	86.3	70.8	25	100	79.9
COc1cc(/C=C/C(=O)C2=C(/C=C/c3ccc(O)c(OC)c3)NC(=O)NC2c2cccc([N+](=O)[O-])c2)ccc1O (stereo not drawn)	48	25	100	10.2	51.2	66.3	71	19.9	17	50	33
COc1cccc2c1C(=O)c1c(O)c3c(c(O)c1C2=O)C[C@@](O)(C(=O)CO)C[C@@H]3O[C@H]1C[C@H](N)[C@H](O)[C@H](C)O1 [DOXORUBICIN HYDROCHLORIDE]	–	2.5	2.5	–	–	–	–	–	–	5	–
COc1cc(/C=C/C(=O)C2=C(/C=C/c3ccc(O)c(OC)c3)NC(=S)NC2c2ccc(C)cc2)ccc1O (stereo not drawn)	41	12.5	25	10.2	43.2	51	62	19.9	15.5	50	30
COc1cc(/C=C/C(=O)C2=C(/C=C/c3ccc(O)c(OC)c3)NC(=O)NC2c2ccc(C)cc2)ccc1O (stereo not drawn)	52.2	100	100	15.5	29.9	38.2	46	23.9	17.2	12.5	36.3
COc1cc(/C=C/C(=O)C2=C(/C=C/c3ccc(O)c(OC)c3)NC(=S)NC2c2ccccc2Cl)ccc1O (stereo not drawn)	55.6	50	50	15.5	43.2	56.6	60	21.2	16.2	100	39.2
COc1cc(/C=C/C(=O)C2=C(/C=C/c3ccc(O)c(OC)c3)NC(=O)NC2c2ccccc2)ccc1O (stereo not drawn)	50.2	50	100	10.5	26.4	38.2	40.2	20	15.2	25	31
COc1cc(/C=C/C(=O)C2=C(/C=C/c3ccc(O)c(OC)c3)NC(=S)NC2c2ccc(N(C)C)cc2)ccc1O (stereo not drawn)	84	25	12.5	32.3	72	83	89.5	59	30.2	12.5	72.1
